In data set [1] the test system is Trypanosoma cruzi. The experiment in a line: Antitrypanosomal activity against Trypanosoma cruzi Y trypomastigote infected in monkey LLC-MK2 cells assessed as inhibition of cell invasion by trypanosoma by measuring mean number of amastigote parasites per cells at 250 uM pretreated with cells for 30 mins followed by trypomastigote infection measured after 18 hrs by panoptic dye-based optical microscopic analysis. The format is functional, organism-based. Summed up:
(§1)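 LLCMK2 cells adhered on coverslips, exposed to compound at 250 µM for 30 min, then infected with Y-strain trypomastigotes (1 x 10^5; 5 parasites per cell). Incubated 18 h at 37 °C, 5% CO2, then fixed, stained with panoptic dye and read by optical microscopy. Scored as % infected cells, mean amastigotes per cell, and infection index (% infected × mean parasites per cell). Triplicate.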

The next data set concerns the target Galectin-3 (Homo sapiens, UniProt P17931). The experiment in a line: Binding affinity to recombinant human galectin-3 expressed in Escherichia coli BL21 after 3 hrs. A digest of the protocol: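 Human galectin-3 expressed in E. coli BL21, purified on lactosyl-Sepharose, immobilized at 150 µg/mL (20 mM sodium acetate, pH 4.0, 16 h, 4 °C) on NHS-activated label-free biosensor. Compound dissolved in DMSO, diluted into PBS pH 7.4 with 1% or 2% DMSO, 0.09–400 µM, triplicate. Wavelength shift (pm) read over 3 h at 25 °C, blank-subtracted. EC50 from one-site binding fit.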

Data set [2] concerns Trypanosoma cruzi. Nature of the data set: Antitrypanosomal activity against Trypanosoma cruzi Y trypomastigote infected in monkey LLCMK2 cells assessed as inhibition of cell invasion by trypanosoma by measuring infection index at 250 uM pretreated with cells for 30 mins followed by trypomastigote infection measured after 18 hrs by panoptic dye-based optical microscopic analysis (reference value: 68). The data set is classed as functional. A digest of the protocol:
as §1

A further data set relates to LLC-MK2. The experiment in a line: Cytotoxicity against monkey LLC-MK2 cells assessed as reduction in cell viability after 48 hrs by MTT assay. The settings on record: rhesus monkey, llc-mk2, 48 h. The data set is classed as cell-based, Macaca mulatta. Summed up:
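LLCMK2 cells, 1 x 10^4 per well, adhered overnight in RPMI 1640 with 10% FBS. Exposed to 500 to 67,5 µM compound in triplicate for 48 h at 37 °C, 5% CO2. MTT added for 4 h, formazan dissolved in DMSO, absorbance at 570 nm.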
A general note: Formazan colour is commonly taken as a measure of viable cells.

Data set [3] concerns Trypanosoma cruzi. The experiment in a line: Trypanocidal activity against Trypanosoma cruzi Y trypomastigote assessed as effect on parasite viability at 31.25 to 250 uM after 48 hrs by resazurin-based assay. The data set is classed as functional, organism-based. Summed up:
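Culture-derived Y-strain trypomastigotes, 1 x 10^6 per well, in RPMI 1640 with 10% FBS containing compound (250 to 31,25 µM). Held 48 h at 37 °C, 5% CO2. Resazurin added for 6 h, then read at 570 and 600 nm. Viability from OD570 minus OD600, relative to untreated parasites.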

Data set [4] has as its target T1, Trans-sialidase (Trypanosoma cruzi) (UniProt Q26964).
T1 sequence (whole entry): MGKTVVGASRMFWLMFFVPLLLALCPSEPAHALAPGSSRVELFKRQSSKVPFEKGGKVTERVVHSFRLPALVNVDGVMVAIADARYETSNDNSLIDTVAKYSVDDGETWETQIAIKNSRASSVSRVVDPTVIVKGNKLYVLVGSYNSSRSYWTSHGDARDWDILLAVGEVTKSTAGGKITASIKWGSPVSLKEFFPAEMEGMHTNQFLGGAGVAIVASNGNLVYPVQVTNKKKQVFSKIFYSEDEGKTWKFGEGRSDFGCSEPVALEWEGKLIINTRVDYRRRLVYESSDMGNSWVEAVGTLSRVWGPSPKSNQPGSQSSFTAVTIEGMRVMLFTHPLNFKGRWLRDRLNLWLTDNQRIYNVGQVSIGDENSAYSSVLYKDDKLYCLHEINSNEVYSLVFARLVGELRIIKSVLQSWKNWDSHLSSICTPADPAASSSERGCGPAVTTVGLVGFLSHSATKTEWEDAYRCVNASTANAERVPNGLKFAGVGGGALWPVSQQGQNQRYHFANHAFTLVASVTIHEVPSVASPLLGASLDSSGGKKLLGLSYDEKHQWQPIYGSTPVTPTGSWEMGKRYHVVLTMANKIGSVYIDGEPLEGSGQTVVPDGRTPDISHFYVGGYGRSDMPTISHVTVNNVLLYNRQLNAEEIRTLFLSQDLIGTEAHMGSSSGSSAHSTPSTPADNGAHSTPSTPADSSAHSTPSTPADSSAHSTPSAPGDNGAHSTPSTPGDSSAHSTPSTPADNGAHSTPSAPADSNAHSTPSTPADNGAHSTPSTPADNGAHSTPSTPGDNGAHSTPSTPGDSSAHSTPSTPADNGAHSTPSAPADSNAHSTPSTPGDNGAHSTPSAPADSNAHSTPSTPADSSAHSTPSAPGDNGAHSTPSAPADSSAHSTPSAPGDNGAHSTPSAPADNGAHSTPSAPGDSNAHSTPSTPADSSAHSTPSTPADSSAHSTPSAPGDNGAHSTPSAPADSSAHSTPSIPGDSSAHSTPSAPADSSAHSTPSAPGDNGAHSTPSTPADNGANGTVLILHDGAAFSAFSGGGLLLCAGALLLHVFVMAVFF
Nature of the data set: Inhibition of recombinant His-tagged Trypanosoma cruzi trans-sialidase N-terminal catalytic domain at 1 mM preincubated for 10 mins followed by MuNANA addition measured over 5 mins by fluorimetric assay relative to control. A digest of the protocol:
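Recombinant His-tagged 70 kDa trans-sialidase, truncated to the catalytic N-terminal domain, in phosphate buffer pH 7. Preincubated with inhibitor at 1.0 mM final for 10 min at 26 °C. MuNANA added to 0.1 mM and released fluorescence followed over 5 min (ex 360/em 460 nm). Triplicate. %I = 100 × [1 − Vi/V0].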

Data set [5] has as its system Trypanosoma cruzi. The experiment in a line: Antitrypanosomal activity against Trypanosoma cruzi Y trypomastigote infected in monkey LLC-MK2 cells assessed as inhibition of cell invasion by trypanosoma by measuring infected […] at 250 uM pretreated with cells for 30 mins followed by trypomastigote infection measured after 18 hrs by panoptic dye-based optical microscopic analysis (reference value: 63%). Set-up: scale not given: the % may be the effect or the level left. The format is functional. A digest of the protocol: as §1

In a further data set the target is T2, Trans-sialidase (Trypanosoma cruzi, UniProt Q26964).
T2 sequence (Q26964 whole entry): T1 sequence (whole entry)
Nature of the data set: Inhibition of Trypanosoma cruzi trans-sialidase using Trifluoromethylumbelliferyl alpha-sialoside as substrate by UV/visible spectrophotometer.

Active and inactive are the calls of the source. No cut-off for these calls is given here.

Galectin-3, sequence (P17931 whole entry): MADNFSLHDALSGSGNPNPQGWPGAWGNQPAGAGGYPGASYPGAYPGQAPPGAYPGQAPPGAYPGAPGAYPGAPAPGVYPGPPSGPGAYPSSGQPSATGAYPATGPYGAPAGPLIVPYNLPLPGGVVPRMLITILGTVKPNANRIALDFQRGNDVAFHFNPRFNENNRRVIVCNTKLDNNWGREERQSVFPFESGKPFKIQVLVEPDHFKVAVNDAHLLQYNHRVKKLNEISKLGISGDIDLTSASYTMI

Consider `COc1cc(NS(=O)(=O)c2ccc(-n3cc(CO[C@H]4[C@@H](O)[C@@H](CO)O[C@@H](OC)[C@@H]4O)nn3)cc2)nc(OC)n1`, for which the outcome with Trypanosoma cruzi [1] was Active. Also, the Activity entry on Galectin-3 was “Dose-dependent effect”; with LLC-MK2 it was “Non-Toxic”; with Trypanosoma cruzi [5] it was 38%. For the same molecule, the EC50 at Galectin-3 was found to be 18.3 µM. Moreover, the Activity_index with Trypanosoma cruzi [2] stood at 20. Moreover, the result in the data set with Trypanosoma cruzi [3] was inactive. In addition, in data set [4], the inhibition lay in the range of 4.5 to 16%.

Consider `CO[C@@H]1O[C@H](CO)[C@H](O)[C@H](OCc2cn(-c3ccc(S(=O)(=O)Nc4ccccn4)cc3)nn2)[C@H]1O`, for which the result in the data set on Trypanosoma cruzi [1] was Active. The Activity_index with Trypanosoma cruzi [2] is given as 28 - 44. Further, the figures for the Activity result with LLC-MK2 and in the data set with Trypanosoma cruzi [5] were “Non-Toxic” and 47 - 54%, respectively. Besides, in the data set on Trypanosoma cruzi [3], the result was inactive. Moreover, the inhibition in data set [4] lay within 4.5 to 16%.

Regarding `CO[C@@H]1O[C@H](CO)[C@H](O)[C@H](OCc2cn(-c3ccc(S(N)(=O)=O)cc3)nn2)[C@H]1O`, in the data set with Trypanosoma cruzi [1], the outcome was Active. For the same molecule, the Activity result at Galectin-3 is “Dose-dependent effect”; with LLC-MK2, “Non-Toxic”; with Trypanosoma cruzi [5], 47 - 54%. At Galectin-3, the EC50 came to 40.7 µM. Further, in the data set with Trypanosoma cruzi [2], the Activity_index is given as 28 - 44. The outcome in the data set on Trypanosoma cruzi [3] was inactive. In addition, in data set [4], the inhibition was 4.5 to 16%.

For `CO[C@@H]1O[C@H](CO)[C@H](O)[C@H](OCc2cn(-c3ccc(S(=O)(=O)Nc4nc(C)cc(C)n4)cc3)nn2)[C@H]1O`, the outcome in the data set with Trypanosoma cruzi [1] was Active. The Activity entry on Galectin-3 is “Dose-dependent effect”; in the data set with LLC-MK2, “Non-Toxic”; in the data set on Trypanosoma cruzi [5] it was 47 - 54%. Besides, the EC50 at Galectin-3 stood at 67.7 µM. Also, the Activity_index in the data set with Trypanosoma cruzi [2] was 28 - 44. Moreover, the outcome with Trypanosoma cruzi [3] was inactive. For the same molecule, in data set [4], the inhibition is 4.5 to 16%.

On to `CO[C@@H]1O[C@H](CO)[C@H](O)[C@H](OCc2cn(-c3ccc(S(=O)(=O)Nc4nccc(C)n4)cc3)nn2)[C@H]1O`, for which the result in the data set with Trypanosoma cruzi [1] was Active. Further, in the data set on Trypanosoma cruzi [2], the Activity_index was 28 - 44. The results for the Activity result with LLC-MK2 and in the data set with Trypanosoma cruzi [5] were “Non-Toxic” and 47 - 54%, respectively. Besides, in the data set with Trypanosoma cruzi [3], the outcome was inactive. In addition, the inhibition in data set [4] lay within 4.5 to 16%.

With `CO[C@@H]1O[C@H](CO)[C@H](O)[C@H](OCc2cn(-c3ccc(S(=O)(=O)Nc4cc(C)on4)cc3)nn2)[C@H]1O`, the result in the data set on Trypanosoma cruzi [1] was Active. The results for the Activity entry on Galectin-3, in the data set with LLC-MK2 and in the data set with Trypanosoma cruzi [5] were “Dose-dependent effect”, “Non-Toxic” and 41%, respectively. The EC50 at Galectin-3 amounted to 17.2 µM. Besides, the Activity_index in the data set on Trypanosoma cruzi [2] was found to be 20. The outcome in the data set with Trypanosoma cruzi [3] was inactive. Moreover, the inhibition in data set [4] lay within 4.5 to 16%.

Regarding `Cc1ccc(S(=O)(=O)N2c3ccccc3C(=O)/C(=C/c3ccc(O)c(O)c3)C2c2ccc(O)c(O)c2)cc1` (stereo not drawn), 0.6 µM corresponded to half-maximal inhibition against Trans-sialidase (IC50).

In the case of `CO[C@@H]1O[C@H](CO)[C@H](O)[C@H](OCc2cn(-c3ccc(S(=O)(=O)NC(C)=O)cc3)nn2)[C@H]1O`, the outcome in the data set on Trypanosoma cruzi [1] was Active. Also, the values for the Activity result on Galectin-3, in the data set on LLC-MK2 and in the data set on Trypanosoma cruzi [5] were “Dose-dependent effect”, “Non-Toxic” and 47 - 54%, respectively. The EC50 at Galectin-3 was 205 µM. In addition, the Activity_index in the data set on Trypanosoma cruzi [2] is listed as 28 - 44. For the same molecule, the outcome with Trypanosoma cruzi [3] was inactive. Moreover, the inhibition in data set [4] was determined as 88%.

The EC50 is the concentration that produces a half-maximal response. For orientation: inhibition means the share of the control response that was lost under treatment. In general, IC50 refers to the midpoint of a concentration-inhibition curve.

(Values after ChEMBL document CHEMBL4177604, “Binding of triazole-linked galactosyl arylsulfonamides to galectin-3 affects Trypanosoma cruzi cell invasion” (Bioorg Med Chem, 2017).)
